Test [1] addresses T1, Adenosine receptor A3 (Homo sapiens, UniProt P0DMS8).
T1 sequence (P0DMS8 whole entry): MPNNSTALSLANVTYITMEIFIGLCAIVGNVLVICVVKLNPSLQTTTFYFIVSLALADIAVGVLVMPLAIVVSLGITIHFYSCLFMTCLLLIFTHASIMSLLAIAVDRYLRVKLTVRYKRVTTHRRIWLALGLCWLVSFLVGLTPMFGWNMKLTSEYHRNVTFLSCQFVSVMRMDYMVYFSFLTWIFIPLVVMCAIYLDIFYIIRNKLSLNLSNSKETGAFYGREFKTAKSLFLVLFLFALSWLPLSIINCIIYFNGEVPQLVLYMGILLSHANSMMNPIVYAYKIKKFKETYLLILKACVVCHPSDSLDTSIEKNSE
Nature of the test: Displacement of [3H]NECA from human adenosine A3 receptor expressed in HeLa cell membrane incubated for 180 mins by microplate beta scintillation counting based radioligand inhibition assay. The format is cell membranes.

Test [2] has as its target T2, Adenosine receptor A2a (Homo sapiens, UniProt P29274). The test is described as follows: Displacement of [3H]CGS21680 from human adenosine A2A receptor expressed in HEK293 cell membrane incubated for 30 mins by microplate beta scintillation counting based radioligand inhibition assay.
Test [3] addresses T3, Adenosine receptor A3 (Homo sapiens) (UniProt P0DMS8).
T3 sequence (whole entry): T1 sequence (P0DMS8 whole entry)
The test is described as follows: Displacement of [3H]NECA from human adenosine A3 receptor expressed in HEK293 cell membrane at 10 uM incubated for 180 mins by microplate beta scintillation counting based radioligand inhibition assay relative to control.

The subject of test [4] is Blood. The test is described as follows: Inhibition of collagen-stimulated platelet aggregation in human whole blood assessed as decrease in platelet activation measured upto 15 mins by whole blood aggregometry assay. The test is classed as functional, tissue-based. Put shortly: (§1)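 Human whole blood was pre-incubated 5 min with compound dissolved in 0.1% DMSO, or with 0.1% DMSO alone. Test concentrations were 10, 30 or 50 μM. Aggregation was triggered with 6.4 μM ADP or 1 μg/mL collagen and monitored for up to 15 min on a five-channel Multiplate analyzer. Read-out was area under the aggregation curve, n = 13 donors, paired Student's t-test.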

Test [5] concerns the target T2, Adenosine receptor A2a. Nature of the test: Displacement of [3H]ZM241385 from human adenosine A2A receptor expressed in HeLa cells by beta scintillation counting analysis. The format is cell-based.
In test [6] the target is T4, Adenosine receptor A2b (Homo sapiens, UniProt P29275).
T4 sequence (P29275 whole entry): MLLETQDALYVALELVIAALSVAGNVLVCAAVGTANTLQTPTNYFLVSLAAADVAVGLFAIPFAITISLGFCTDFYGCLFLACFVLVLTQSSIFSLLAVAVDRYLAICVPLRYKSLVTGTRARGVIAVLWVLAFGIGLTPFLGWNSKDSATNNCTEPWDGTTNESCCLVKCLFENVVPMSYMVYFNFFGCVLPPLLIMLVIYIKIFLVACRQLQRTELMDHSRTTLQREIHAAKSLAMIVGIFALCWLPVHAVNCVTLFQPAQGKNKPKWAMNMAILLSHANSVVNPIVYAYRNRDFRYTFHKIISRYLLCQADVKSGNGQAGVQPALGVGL
Nature of the test: Displacement of [3H]DPCPX from human adenosine A2B receptor expressed in HEK cell membrane incubated for 30 mins by microplate beta scintillation counting based radioligand inhibition assay. The format is cell membranes.

Test [7] deals with Blood. Nature of the test: Inhibition of ADP-stimulated platelet aggregation in human whole blood assessed as decrease in platelet activation measured upto 15 mins by whole blood aggregometry assay. The format is functional, tissue-based. The method in brief: as §1
In test [8] the test system is Blood. The test is described as follows: Inhibition of thrombus in human whole blood measured after 10 mins by microscopic analysis. The format is functional, tissue-based. The method in brief: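 Citrated human blood labelled with anti-CD61-PE, given compound or 0.1% DMSO 5 min beforehand, recalcified with 1 mM CaCl2, then perfused through type I collagen-coated channels at 20 dyn/cm2 for 5 min. Fluorescent thrombus area summed per donor (thrombi >50 μm2). Paired t-test, n = 9.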

The target in test [9] is T5, Adenosine receptor A1 (Homo sapiens, UniProt P30542).
T5 sequence (P30542 whole entry): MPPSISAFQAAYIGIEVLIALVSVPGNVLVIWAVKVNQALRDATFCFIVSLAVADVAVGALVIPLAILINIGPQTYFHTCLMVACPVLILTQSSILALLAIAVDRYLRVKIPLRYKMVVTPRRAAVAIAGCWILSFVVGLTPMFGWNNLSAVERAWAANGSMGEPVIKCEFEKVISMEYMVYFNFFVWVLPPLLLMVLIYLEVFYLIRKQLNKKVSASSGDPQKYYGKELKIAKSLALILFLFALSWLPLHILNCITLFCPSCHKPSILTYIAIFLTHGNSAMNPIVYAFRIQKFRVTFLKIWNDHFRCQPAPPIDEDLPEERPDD
Nature of the test: Displacement [3H]DPCPX from human adenosine A1 receptor expressed in CHO cell membrane incubated for 60 mins by microplate beta scintillation counting based radioligand inhibition assay. The test is classed as cell membranes.

Test [10] has as its target T6, Adenosine receptor A2b (Homo sapiens) (UniProt P29275).
T6 sequence (whole entry): T4 sequence (P29275 whole entry)
Nature of the test: Displacement of [3H]DPCPX from human adenosine A2B receptor expressed in HEK cell membrane at 10 uM incubated for 30 mins by microplate beta scintillation counting based radioligand inhibition assay relative to control. The format is cell membranes. The following applies: HEK293.

Among the data in ChEMBL document CHEMBL4828708 (Eur J Med Chem, 2021) are Ki, inhibition and IC50 values, retold here.

pIC50, pKi: −log10 of the molar value. Calls of active or inactive are those of the source. The rule behind the calls is not given here.

T2 sequence (P29274 whole entry): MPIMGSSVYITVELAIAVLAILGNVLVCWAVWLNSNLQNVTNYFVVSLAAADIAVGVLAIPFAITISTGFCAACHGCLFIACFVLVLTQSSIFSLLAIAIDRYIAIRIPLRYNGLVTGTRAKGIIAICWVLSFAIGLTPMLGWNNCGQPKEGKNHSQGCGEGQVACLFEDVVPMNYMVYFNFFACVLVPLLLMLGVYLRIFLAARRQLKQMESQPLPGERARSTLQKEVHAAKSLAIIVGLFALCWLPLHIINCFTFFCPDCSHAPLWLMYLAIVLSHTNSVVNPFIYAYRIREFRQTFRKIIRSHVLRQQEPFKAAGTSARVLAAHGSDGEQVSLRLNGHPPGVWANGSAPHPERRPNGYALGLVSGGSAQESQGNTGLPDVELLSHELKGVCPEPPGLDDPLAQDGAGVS

Take `Nc1ncnc2c1nc(C#Cc1ccccc1)n2[C@H]1C[C@H](O)[C@@H](CO)O1`: the values for the negative-log Ki (pKi) in test [1] and in test [2] were 6.06 and 5.70, respectively. In the case of `Nc1ncnc2c1nc(CCc1ccccc1)n2[C@@H]1O[C@H](CO)[C@@H](O)[C@H]1O`, the inhibition in test [3] stood at 8%. Consider `CCNC(=O)[C@H]1O[C@@H](n2cnc3c(NCCCc4ccccc4)ncnc32)[C@H](O)[C@@H]1O`, for which the inhibition result in [4] and in test [7] was “Active” throughout. In [5], the pIC50 is 4.84. For the same compound, the negative-log Ki (pKi) in [1] was 8.35; in test [6], 5.86. In the case of `Nc1ncnc2c1nc(C#Cc1ccccc1)n2[C@@H]1O[C@H](CO)[C@@H](O)[C@H]1O`, in test [1], the negative-log Ki (pKi) was 6.07. Same read-out and setting: the value for `Nc1nc(C#Cc2ccccc2)nc2c1ncn2[C@@H]1O[C@H](CO)[C@@H](O)[C@@H]1O` was 5.91.

Turning to `OC[C@H]1O[C@@H](n2cnc3c(NCCCc4ccccc4)ncnc32)[C@H](O)[C@@H]1O`, the inhibition result in test [8] and in test [7] was “Active” each time. In addition, the results for the negative-log Ki (pKi) in test [1] and in test [9] were 7.26 and 7.10, respectively. For `Nc1nc(C#Cc2ccccc2)nc2c1ncn2[C@@H]1O[C@H](CO)[C@@H](O)[C@H]1O`, the pKi in test [1] was 7.38; in test [9], 6.19; in test [2], 5.98. Consider `OC[C@H]1O[C@@H](n2cnc3c(NCCCc4ccccc4)nc(Cl)nc32)C[C@@H]1O`, for which the inhibition in test [10] was 1%. For the same compound, the pKi was 5.06 in test [1] and 4.88 in [9]. With `Nc1nc(CCc2ccccc2)nc2c1ncn2[C@@H]1O[C@H](CO)[C@@H](O)[C@H]1O`, the negative logarithm of the Ki (pKi) is 5.06 in test [1] and 5.71 in test [9]. On to `OC[C@H]1O[C@@H](n2cnc3c(NCCCCc4ccccc4)ncnc32)[C@H](O)[C@@H]1O`, for which the negative logarithm of the Ki (pKi) in test [9] is 6.06. The compound `CCNC(=O)[C@H]1O[C@@H](n2cnc3c(NCCCCc4ccccc4)ncnc32)[C@H](O)[C@@H]1O` gave a pKi in test [9] of 6.10. In test [3], `Nc1ncnc2c1nc(CCc1ccccc1)n2[C@H]1C[C@H](O)[C@@H](CO)O1` showed an inhibition of 44%. In the case of `Nc1ncnc2c1ncn2[C@@H]1O[C@H](CO)[C@@H](O)[C@H]1OCOCCCc1ccccc1`, the inhibition in test [3] was found to be 29%.

As to `Nc1ncnc2c1ncn2[C@H]1C[C@H](O)[C@@H](CO)O1`, the inhibition was determined as 12% in test [10] and 5% in test [3].

Regarding `Nc1nc(CCc2ccccc2)nc2c1ncn2[C@@H]1O[C@H](CO)[C@@H](O)[C@@H]1O`, the inhibition in [3] amounted to 54%.
